# Experiments:
# [1] = target: T1, AbDapE (Acinetobacter baumannii, UniProt A3M8H2); experiment: DapE ninhydrin enzyme inhibition assay, AbDapE; format: biochemical; settings: kinetic assays, modified ninhydrin assay
# In short: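 Purified His-tag-cleaved AbDapE at 8 nM final in 50 mM HEPES pH 7.5, 30 °C. Test compound (DMSO, 5% final) is preincubated with enzyme for 10 min before 2 mM N6-methyl-L,L-SDAP. After 10 min, heat to 100 °C for 1 min, chill, add 2% ninhydrin, 80 °C for 15 min, then read A570.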
# [2] = target: T2, HiDapE (Haemophilus influenzae, UniProt P44514); experiment: Thermal shift assay, HiDapE; format: binding
# T2 sequence (P44514 1-377): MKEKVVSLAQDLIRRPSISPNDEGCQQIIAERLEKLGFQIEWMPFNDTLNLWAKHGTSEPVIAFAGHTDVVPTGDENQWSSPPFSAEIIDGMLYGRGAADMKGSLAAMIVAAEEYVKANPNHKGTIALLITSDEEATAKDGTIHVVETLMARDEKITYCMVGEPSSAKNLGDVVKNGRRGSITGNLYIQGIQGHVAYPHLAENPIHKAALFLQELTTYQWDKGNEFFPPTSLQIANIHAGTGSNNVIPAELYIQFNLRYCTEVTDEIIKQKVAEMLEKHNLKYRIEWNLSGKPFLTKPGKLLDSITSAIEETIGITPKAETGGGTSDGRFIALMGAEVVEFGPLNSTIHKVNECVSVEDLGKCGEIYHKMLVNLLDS
# [3] = target: T1, AbDapE; experiment: Thermal shift assay, AbDapE native; format: binding; settings: 16 μM AbDapE + 10× dye
# In short: (§1)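 SYPRO Orange thermal melt at 10× dye in 50 mM HEPES pH 7.5, 10 µL triplicates. Protein is 16 µM for native AbDapE and 6 µM for SeMet AbDapE, with DMSO kept below 5%. Tm comes from the negative first derivative of the melting curves, further differentiated to the third derivative. Ki is calculated from Tm plotted against log[test compound] using a derived van't Hoff equation.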
# [4] = target: AbDapE-SeMet (Acinetobacter baumannii, UniProt A3M8H2); experiment: Thermal shift assay, AbDapE-SeMet; format: binding; settings: 6 μM AbDapE-SeMet + 10× dye
# In short: as §1
# [5] = target: T2, HiDapE; settings: read-out: HiDapE IC50 (sulfate); previously published enzyme inhibition; cited from earlier work
# [6] = 0.001 mM Li2SO4, 200 nM HiDapE + 10× dye
# [7] = 0.005 mM Li2SO4, 200 nM HiDapE + 10× dye
# [8] = 0.1 mM Li2SO4, 200 nM HiDapE + 10× dye
# [9] = 0.5 mM Li2SO4, 200 nM HiDapE + 10× dye
# [10] = 1 mM Li2SO4, 200 nM HiDapE + 10× dye
# [11] = 5 mM Li2SO4, 200 nM HiDapE + 10× dye
# [12] = 10 mM Li2SO4, 200 nM HiDapE + 10× dye
# [13] = 30 mM Li2SO4, 200 nM HiDapE + 10× dye
# [14] = 50 mM Li2SO4, 200 nM HiDapE + 10× dye
# [15] = 60 mM Li2SO4, 200 nM HiDapE + 10× dye
# [16] = 70 mM Li2SO4, 200 nM HiDapE + 10× dye
# AbDapE-SeMet, sequence (A3M8H2 whole entry): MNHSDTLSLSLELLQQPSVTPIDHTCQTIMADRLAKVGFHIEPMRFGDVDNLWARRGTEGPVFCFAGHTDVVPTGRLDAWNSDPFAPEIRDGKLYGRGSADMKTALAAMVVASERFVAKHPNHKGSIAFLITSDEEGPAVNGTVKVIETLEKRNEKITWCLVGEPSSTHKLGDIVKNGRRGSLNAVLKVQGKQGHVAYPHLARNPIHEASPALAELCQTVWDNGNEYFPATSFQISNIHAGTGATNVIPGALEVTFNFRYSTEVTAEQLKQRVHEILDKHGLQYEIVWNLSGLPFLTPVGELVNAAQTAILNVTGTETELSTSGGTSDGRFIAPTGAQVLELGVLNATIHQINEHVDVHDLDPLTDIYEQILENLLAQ
# T1 sequence (A3M8H2 whole entry): as above
structure (smiles),measurement,setting,value
O=S(=O)([O-])[O-].[Li+].[Li+] [Lithium sulfate],Mode of inhibition of AbDapE,[1],competitive inhibitors
same,Tm1 HiDapE,[2]; [6],51.7 ± 0.3 °C
same,Tm2 HiDapE,[2]; [6],75.6 ± 0.3 °C
same,Tm1 HiDapE,[2]; [7],51.4 ± 0.2 °C
same,Tm2 HiDapE,[2]; [7],76.2 ± 0.5 °C
same,Tm1 HiDapE,[2]; [8],52.7 ± 0.4 °C
same,Tm2 HiDapE,[2]; [8],76.1 ± 0.6 °C
same,Tm1 HiDapE,[2]; [9],51.2 ± 0.7 °C
same,Tm2 HiDapE,[2]; [9],78.3 ± 0.1 °C
same,Tm1 HiDapE,[2]; [10],50.7 ± 0.2 °C
same,Tm2 HiDapE,[2]; [10],77.8 ± 0.1 °C
same,Tm1 HiDapE,[2]; [11],51.2 ± 0.6 °C
same,Tm2 HiDapE,[2]; [11],77.7 ± 0.1 °C
same,Tm1 HiDapE,[2]; [12],51.2 ± 0.6 °C
same,Tm2 HiDapE,[2]; [12],77.4 ± 0.1 °C
same,Tm1 HiDapE,[2]; [13],52.6 ± 0.5 °C
same,Tm2 HiDapE,[2]; [13],74.6 ± 0.3 °C
same,Tm1 HiDapE,[2]; [14],53.3 ± 0.5 °C
same,Tm2 HiDapE,[2]; [14],75.9 ± 0.1 °C
same,Tm1 HiDapE,[2]; [15],53.3 ± 0.3 °C
same,Tm2 HiDapE,[2]; [15],73.8 ± 0.1 °C
same,Tm1 HiDapE,[2]; [16],54.4 ± 0.5 °C
same,Tm2 HiDapE,[2]; [16],76.6 ± 0.1 °C
same,Ki,"[2]; read-out: Ki (HiDapE, thermal shift), Tm vs log [concentration], derived Van't Hoff equation, 200 nM HiDapE + 10× dye",18.4 mM
same,"Effect on stability (Tm) of HiDapE, in words",[2]; thermal shift assays,stabilize HiDapE
same,Tm1 AbDapE,[3]; 0.001 mM Li2SO4,41.4 ± 0.1 °C
same,Tm2 AbDapE,[3]; 0.001 mM Li2SO4,63.1 ± 0.1 °C
same,Tm1 AbDapE,[3]; 0.005 mM Li2SO4,41.8 ± 0.2 °C
same,Tm2 AbDapE,[3]; 0.005 mM Li2SO4,62.8 ± 0.2 °C
same,Tm1 AbDapE,[3]; 0.1 mM Li2SO4,41.6 ± 0.1 °C
same,Tm2 AbDapE,[3]; 0.1 mM Li2SO4,62.2 ± 0.1 °C
same,Tm1 AbDapE,[3]; 0.5 mM Li2SO4,41.7 ± 0.1 °C
same,Tm2 AbDapE,[3]; 0.5 mM Li2SO4,63.1 ± 0.1 °C
same,Tm1 AbDapE,[3]; 1 mM Li2SO4,41.3 ± 0.1 °C
same,Tm2 AbDapE,[3]; 1 mM Li2SO4,63.0 ± 0.1 °C
same,Tm1 AbDapE,[3]; 5 mM Li2SO4,41.6 ± 0.1 °C
same,Tm2 AbDapE,[3]; 5 mM Li2SO4,61.5 ± 0.2 °C
same,Tm1 AbDapE,[3]; 10 mM Li2SO4,41.5 ± 0.1 °C
same,Tm2 AbDapE,[3]; 10 mM Li2SO4,60.4 ± 0.1 °C
same,Tm1 AbDapE,[3]; 30 mM Li2SO4,42.2 ± 0.2 °C
same,Tm2 AbDapE,[3]; 30 mM Li2SO4,59.1 ± 0.2 °C
same,Tm1 AbDapE,[3]; 50 mM Li2SO4,42.1 ± 0.1 °C
same,Tm2 AbDapE,[3]; 50 mM Li2SO4,58.3 ± 0.1 °C
same,Tm1 AbDapE,[3]; 60 mM Li2SO4,42.4 ± 0.2 °C
same,Tm2 AbDapE,[3]; 60 mM Li2SO4,57.5 ± 0.1 °C
same,Tm1 AbDapE,[3]; 70 mM Li2SO4,42.4 ± 0.3 °C
same,Tm2 AbDapE,[3]; 70 mM Li2SO4,56.7 ± 0.2 °C
same,Tm AbDapE-SeMet,[4]; 0.001 mM Li2SO4,64.2 ± 0.7 °C
same,Tm AbDapE-SeMet,[4]; 0.005 mM Li2SO4,64.1 ± 0.3 °C
same,Tm AbDapE-SeMet,[4]; 0.1 mM Li2SO4,64.0 ± 0.2 °C
same,Tm AbDapE-SeMet,[4]; 0.5 mM Li2SO4,64.9 ± 0.1 °C
same,Tm AbDapE-SeMet,[4]; 1 mM Li2SO4,64.7 ± 0.5 °C
same,Tm AbDapE-SeMet,[4]; 5 mM Li2SO4,65.2 ± 0.1 °C
same,Tm AbDapE-SeMet,[4]; 10 mM Li2SO4,65.0 ± 0.3 °C
same,Tm AbDapE-SeMet,[4]; 50 mM Li2SO4,63.1 ± 0.1 °C
same,Tm AbDapE-SeMet,[4]; 70 mM Li2SO4,61.8 ± 0.1 °C
same,IC50,[5],13.8 mM

# Reference: PMC10809365 (ACS Omega, 2024)
